In ChEMBL document CHEMBL1275561, “In vitro activities of doripenem, a new broad-spectrum carbapenem, against recently collected clinical anaerobic isolates, with emphasis on the Bacteroides fragilis group” (2008):

Assays:
Format in all cases: functional
[1] = system: Parabacteroides distasonis; experiment: Antimicrobial activity against Bacteroides distasonis by agar dilution method
Method in brief: (§1)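 CLSI agar dilution on enriched brucella agar (5% lysed defibrinated sheep blood, 1 μg/ml vitamin K1), with drug plates made on the test day. Log-phase cells were adjusted to 0.5 McFarland, and about 10^5 CFU/spot was delivered by Steers replicator. Plates were incubated anaerobically at 37°C for 48 h. MIC was the lowest concentration giving a marked growth change versus the control plate. Controls were B. fragilis ATCC 25285 and B. thetaiotaomicron ATCC 29741.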

Bacteroides caccae [2] = experiment: Antimicrobial activity against Bacteroides caccae assessed as resistant isolates by agar dilution method
Method in brief: (§2)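 CLSI agar dilution on enriched brucella agar (5% lysed defibrinated sheep blood, 1 μg/ml vitamin K1), plates made on test day. Log-phase inocula adjusted to 0.5 McFarland; about 10^5 CFU/spot by Steers replicator. Incubated anaerobically at 37°C for 48 h. MIC was the lowest concentration giving a marked change in growth versus the drug-free control plate. Resistance rates used CLSI anaerobe breakpoints. Controls were B. fragilis ATCC 25285 and B. thetaiotaomicron ATCC 29741.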

Bacteroides caccae [3] = experiment: Antimicrobial activity against Bacteroides caccae by agar dilution method; method in brief: as §1
[4] = system: Parabacteroides distasonis; experiment: Antimicrobial activity against Bacteroides distasonis assessed as resistant isolates by agar dilution method; method in brief: as §2
Bacteroides fragilis [5] = experiment: Antimicrobial activity against Bacteroides fragilis by agar dilution method; method in brief: as §1
Bacteroides fragilis [6] = experiment: Antimicrobial activity against Bacteroides fragilis assessed as resistant isolates by agar dilution method; method in brief: as §2
Bacteroides ovatus [7] = experiment: Antimicrobial activity against Bacteroides ovatus by agar dilution method; method in brief: as §1
Bacteroides ovatus [8] = experiment: Antimicrobial activity against Bacteroides ovatus assessed as resistant isolates by agar dilution method; method in brief: as §2
[9] = system: Bacteroides thetaiotaomicron; experiment: Antimicrobial activity against Bacteroides thetaiotaomicron by agar dilution method; method in brief: as §1
[10] = system: Bacteroides thetaiotaomicron; experiment: Antimicrobial activity against Bacteroides thetaiotaomicron assessed as resistant isolates by agar dilution method; method in brief: as §2
Bacteroides uniformis [11] = experiment: Antimicrobial activity against Bacteroides uniformis by agar dilution method; method in brief: as §1
Bacteroides uniformis [12] = experiment: Antimicrobial activity against Bacteroides uniformis assessed as resistant isolates by agar dilution method; method in brief: as §2
Phocaeicola vulgatus [13] = experiment: Antimicrobial activity against Bacteroides vulgatus by agar dilution method; method in brief: as §1
Phocaeicola vulgatus [14] = experiment: Antimicrobial activity against Bacteroides vulgatus assessed as resistant isolates by agar dilution method; method in brief: as §2
Bacteroides eggerthii [15] = experiment: Antimicrobial activity against Bacteroides eggerthii by agar dilution method; method in brief: as §1
Bacteroides eggerthii [16] = experiment: Antimicrobial activity against Bacteroides eggerthii assessed as resistant isolates by agar dilution method; method in brief: as §2
Parabacteroides merdae [17] = experiment: Antimicrobial activity against Bacteroides merdae by agar dilution method; method in brief: as §1
Parabacteroides merdae [18] = experiment: Antimicrobial activity against Bacteroides merdae assessed as resistant isolates by agar dilution method; method in brief: as §2
Bacteroides nordii [19] = experiment: Antimicrobial activity against Bacteroides nordii by agar dilution method; method in brief: as §1
Bacteroides nordii [20] = experiment: Antimicrobial activity against Bacteroides nordii assessed as resistant isolates by agar dilution method; method in brief: as §2
Finegoldia magna [21] = experiment: Antimicrobial activity against Finegoldia magna assessed as resistant isolates by agar dilution method
Method in brief: (§3)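 Agar dilution following CLSI on brucella agar with 5% lysed defibrinated sheep blood and 1 μg/ml vitamin K1, plates made on test day. Log-phase cells at 0.5 McFarland, about 10^5 CFU/spot by Steers replicator, 48 h anaerobic at 37°C. MIC read as the lowest concentration causing a marked growth change versus control. Resistance counted by CLSI anaerobe breakpoints. Eubacterium lentum ATCC 43055 served as control.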

[22] = system: Peptoniphilus asaccharolyticus; experiment: Antimicrobial activity against Peptoniphilus asaccharolyticus assessed as resistant isolates by agar dilution method; details: pooled result: one value given for 4 cell lines, strains, targets or settings; method in brief: as §3
Anaerococcus prevotii = experiment: Antimicrobial activity against Anaerococcus prevotii by agar dilution method
Method in brief: (§4)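 Gram-positive anaerobes were tested by CLSI agar dilution on brucella agar enriched with 5% lysed defibrinated sheep blood and 1 μg/ml vitamin K1. Inoculum was log-phase growth at 0.5 McFarland, about 10^5 CFU/spot by replicator. Incubation was anaerobic, 37°C, 48 h. MIC was the lowest concentration with a marked growth change versus the drug-free plate. Eubacterium lentum ATCC 43055 was the control, and tests were repeated if it fell outside the CLSI range.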

Peptostreptococcus sp. = experiment: Antimicrobial activity against Peptostreptococcus sp. by agar dilution method
Method in brief: (§5)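 Log-phase isolates were adjusted to 0.5 McFarland, and about 10^5 CFU/spot was delivered by Steers replicator. Plates were incubated anaerobically at 37°C for 48 h. MIC was the lowest concentration giving a marked growth change versus the control plate. Eubacterium lentum ATCC 43055 was the QC strain, with repeats when out of range.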

Cutibacterium acnes [23] = experiment: Antimicrobial activity against Propionibacterium acnes by agar dilution method; method in brief: as §5
Cutibacterium acnes [24] = experiment: Antimicrobial activity against Propionibacterium acnes assessed as resistant isolates by agar dilution method; method in brief: as §3
Propionibacterium [25] = experiment: Antimicrobial activity against Propionibacterium sp. by agar dilution method; method in brief: as §5
Propionibacterium [26] = experiment: Antimicrobial activity against Propionibacterium sp. assessed as resistant isolates by agar dilution method; method in brief: as §3
Clostridioides difficile = experiment: Antimicrobial activity against Clostridium difficile by agar dilution method
Clostridium perfringens = experiment: Antimicrobial activity against Clostridium perfringens by agar dilution method
[Clostridium] innocuum [27] = Antimicrobial activity against Clostridium innocuum by agar dilution method
[Clostridium] innocuum [28] = Antimicrobial activity against Clostridium innocuum assessed as resistant isolates by agar dilution method; details: pooled result: one value given for 4 cell lines, strains, targets or settings
[29] = system: Clostridium paraputrificum; experiment: Antimicrobial activity against Clostridium paraputrificum by agar dilution method
Clostridium subterminale = experiment: Antimicrobial activity against Clostridium subterminale by agar dilution method
Clostridium tertium = experiment: Antimicrobial activity against Clostridium tertium by agar dilution method
Finegoldia magna [30] = experiment: Antimicrobial activity against Finegoldia magna by agar dilution method; method in brief: as §4
[31] = system: Peptoniphilus asaccharolyticus; experiment: Antimicrobial activity against Peptoniphilus asaccharolyticus by agar dilution method; method in brief: as §4
Parvimonas micra = experiment: Antimicrobial activity against Micromonas micros by agar dilution method; method in brief: as §4

COc1c(N2C[C@@H]3CCCN[C@@H]3C2)c(F)cc2c(=O)c(C(=O)O)cn(C3CC3)c12 [MOXIFLOXACIN]
64 µg/mL: MIC90 (Bacteroides uniformis [11]) | MIC90 (Phocaeicola vulgatus [13])
1 µg/mL: MIC50 (Bacteroides fragilis [5])
30.8%: Activity [10]
8 µg/mL: MIC50 [1] | MIC90 (Bacteroides fragilis [5]) | MIC50 (Phocaeicola vulgatus [13])
2 µg/mL: MIC50 (Bacteroides ovatus [7]) | MIC50 (Bacteroides eggerthii [15]) | MIC50 (Parabacteroides merdae [17]) | MIC50 (Bacteroides nordii [19])
40%: Activity (Bacteroides ovatus [8]) | Activity (Bacteroides eggerthii [16]) | Activity (Parabacteroides merdae [18]) | Activity (Bacteroides nordii [20]) | Activity (Finegoldia magna [21])
48.4%: Activity (Phocaeicola vulgatus [14])
53.3%: Activity [4]
50%: Activity (Bacteroides caccae [2])
0.25 µg/mL: MIC50 (Cutibacterium acnes [23]) | MIC (Propionibacterium [25]) | MIC50 (Propionibacterium [25])
4 µg/mL: MIC50 (Bacteroides caccae [3]) | MIC50 [9] | MIC50 (Bacteroides uniformis [11])
0%: Activity (Cutibacterium acnes [24]) | Activity (Propionibacterium [26])
32 µg/mL: MIC90 (Bacteroides ovatus [7]) | MIC90 [9]
14.8%: Activity [22]
14.3%: Activity (Bacteroides uniformis [12])
16 µg/mL: MIC90 [1] | MIC90 (Bacteroides caccae [3]) | MIC90 (Bacteroides eggerthii [15]) | MIC90 (Parabacteroides merdae [17]) | MIC90 (Bacteroides nordii [19]) | MIC90 (Anaerococcus prevotii) | MIC90 (Peptostreptococcus sp.)
0.5 µg/mL: MIC50 (Anaerococcus prevotii) | MIC50 (Peptostreptococcus sp.) | MIC90 (Cutibacterium acnes [23]) | MIC90 (Propionibacterium [25])
29.3%: Activity (Bacteroides fragilis [6])

CN[C@H](CC(C)C)C(=O)N[C@H]1C(=O)N[C@@H](CC(N)=O)C(=O)N[C@H]2C(=O)N[C@H]3C(=O)N[C@H](C(=O)N[C@H](C(=O)O)c4cc(O)cc(O)c4-c4cc3ccc4O)[C@H](O)c3ccc(c(Cl)c3)Oc3cc2cc(c3O[C@@H]2O[C@H](CO)[C@@H](O)[C@H](O)[C@H]2O[C@H]2C[C@](C)(N)[C@H](O)[C@H](C)O2)Oc2ccc(cc2Cl)[C@H]1O [VANCOMYCIN]
2 µg/mL: MIC90 (Clostridium perfringens) | MIC90 [31] | MIC90 (Parvimonas micra) | MIC90 (Anaerococcus prevotii) | MIC90 (Peptostreptococcus sp.)
0%: Activity ([Clostridium] innocuum [28]) | Activity (Finegoldia magna [21]) | Activity (Cutibacterium acnes [24]) | Activity (Propionibacterium [26])
16 µg/mL: MIC90 ([Clostridium] innocuum [27]) | MIC90 [29] | MIC90 (Clostridium subterminale) | MIC90 (Clostridium tertium)
8 µg/mL: MIC50 ([Clostridium] innocuum [27]) | MIC50 [29] | MIC50 (Clostridium subterminale) | MIC50 (Clostridium tertium)
1 µg/mL: MIC (Clostridioides difficile) | MIC (Clostridium perfringens) | MIC50 (Clostridium perfringens) | MIC50 (Finegoldia magna [30]) | MIC90 (Finegoldia magna [30]) | MIC50 [31] | MIC50 (Parvimonas micra) | MIC50 (Anaerococcus prevotii) | MIC50 (Peptostreptococcus sp.) | MIC (Cutibacterium acnes [23]) | MIC50 (Cutibacterium acnes [23]) | MIC90 (Cutibacterium acnes [23]) | MIC (Propionibacterium [25]) | MIC50 (Propionibacterium [25]) | MIC90 (Propionibacterium [25])
2.4%: Activity [22]
